From ChEMBL document CHEMBL1123409, “Analogues of platelet activating factor. 4. Some modifications of the phosphocholine moiety” (J Med Chem, 1986)

Tests used:
Oryctolagus cuniculus [1] = species on record: Oryctolagus cuniculus; experiment: Effective concentration required to produce 50% of maximum aggregation of platelets; format: functional, organism-based
How it was run: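 Aggregation tested in rabbit platelet-rich plasma. In each experiment, a dose-response curve was built from six to eight doses spanning 10^-9 to 10^-4 M, with three to four replicates per dose level. EC50 is the molar concentration giving 50% of that analogue's own maximum aggregation response.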

Oryctolagus cuniculus [2] = species on record: Oryctolagus cuniculus; experiment: The maximum aggregation response observed at 1.6e-4 M concentration of the compound; format: functional
Rattus norvegicus = experiment: Intravenous dose required to decrease mean arterial blood pressure (MABP) 50 mm Hg; format: functional
How it was run: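 Spontaneously hypertensive rats, dosed intravenously. The dose that lowers mean arterial blood pressure by 50 mm Hg is read from the dose-response curve.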

Oryctolagus cuniculus [3] = species on record: Oryctolagus cuniculus; experiment: The maximum aggregation response observed at 1e-5 M concentration of the compound; format: functional
[4] = The ratio of (MABP / Platelet EC 50) x 10^-8
Oryctolagus cuniculus [5] = species on record: Oryctolagus cuniculus; experiment: The maximum aggregation response observed at 1.7e-4M concentration of the compound; format: functional
Oryctolagus cuniculus [6] = species on record: Oryctolagus cuniculus; experiment: The maximum aggregation response observed at 1.8e-4 M concentration of the compound; format: functional
Oryctolagus cuniculus [7] = species on record: Oryctolagus cuniculus; experiment: The maximum aggregation response observed at 1e-6 M concentration of the compound; format: functional
Oryctolagus cuniculus [8] = species on record: Oryctolagus cuniculus; experiment: The maximum aggregation response observed at 1.48e-5 M concentration of the compound; format: functional
Oryctolagus cuniculus [9] = species on record: Oryctolagus cuniculus; experiment: The maximum aggregation response observed at 1.7e-4 M concentration of the compound; format: functional
[10] = The ratio of (MABP / Platelet EC 50) x 100; format: functional
Oryctolagus cuniculus [11] = species on record: Oryctolagus cuniculus; experiment: The maximum aggregation response observed at 5e-5 M concentration of the compound; format: functional
Oryctolagus cuniculus [12] = species on record: Oryctolagus cuniculus; experiment: The maximum aggregation response observed at 6.8e-6 M concentration of the compound; format: functional

CCCCCCCCCCCCCCCCOCC(COP(=O)([O-])OCCCCCCCCCC[N+](C)(C)C)OC(C)=O (stereo not given)
EC50 (Oryctolagus cuniculus [1]): 59 µM | Max aggregation response (Oryctolagus cuniculus [2]): 18 | Dose (Rattus norvegicus): >4000 µg/kg

CCCCCCCCCCCCCCCCCCOCC(COP(=O)([O-])OCCCC[N+](C)(C)C)OC(C)=O (stereo not given)
Dose (Rattus norvegicus): 15.85 µg/kg | Max aggregation response (Oryctolagus cuniculus [3]): 71 | Ratio [4]: 0.36

CCCCCCCCCCCCCCCCOCC(COP(=O)([O-])OCCCCCCCC[N+](C)(C)C)OC(C)=O (stereo not given)
EC50 (Oryctolagus cuniculus [1]): 37 µM | Dose (Rattus norvegicus): >4000 µg/kg | Max aggregation response (Oryctolagus cuniculus [5]): 41

CCCCCCCCCCCCCCCCOCC(COP(=O)([O-])OC(C)C[N+](C)(C)C)OC(C)=O (stereo not given)
Dose (Rattus norvegicus): 1.16 µg/kg | Max aggregation response (Oryctolagus cuniculus [3]): 74 | Ratio [4]: 0.28

CCCCCCCCCCCCCCCCOCC(COP(=O)([O-])OCCCC[N+](C)(C)C)OC(C)=O (stereo not given)
Dose (Rattus norvegicus): 4.84 µg/kg | Max aggregation response (Oryctolagus cuniculus [6]): 68 | Ratio [4]: 0.65

CCCCCCCCCCCCCCCCOCC(COP(=O)([O-])OCC(C)[N+](C)(C)C)OC(C)=O (stereo not given)
Dose (Rattus norvegicus): 0.15 µg/kg | Max aggregation response (Oryctolagus cuniculus [7]): 66 | Ratio [4]: 0.47

CCCCCCCCCCCCCCCCCCOCC(COP(=O)([O-])OCC[N+](C)(C)C)OC(C)=O (stereo not given)
Dose (Rattus norvegicus): 3.17 µg/kg | Max aggregation response (Oryctolagus cuniculus [8]): 75 | Ratio [4]: 1.34

CCCCCCCCCCCCCCCCOCC(COP(=O)([O-])OCCCCCC[N+](C)(C)C)OC(C)=O (stereo not given)
EC50 (Oryctolagus cuniculus [1]): 27 µM | Max aggregation response (Oryctolagus cuniculus [9]): 35 | Dose (Rattus norvegicus): 164.9 µg/kg | Ratio [4]: 0.06

CCCCCCCCCCCCCCCCCCOCC(COP(=O)([O-])CC[N+](C)(C)C)OC(C)=O (stereo not given)
Dose (Rattus norvegicus): 76.54 µg/kg | Max aggregation response (Oryctolagus cuniculus [3]): 82 | Ratio [4]: 3.83

CCCCCCCCCCCCCCCCOCC(COP(=O)([O-])OCC(c1ccccc1)[N+](C)(C)C)OC(C)=O (stereo not given)
Dose (Rattus norvegicus): 3.93 µg/kg | Ratio [10]: 0.06 | Max aggregation response (Oryctolagus cuniculus [11]): 69

CCCCCCCCCCCCCCCCOCC(COP(=O)([O-])Oc1cccc(C[N+](C)(C)C)c1)OC(C)=O (stereo not given)
Dose (Rattus norvegicus): 1.36 µg/kg | Max aggregation response (Oryctolagus cuniculus [11]): 64 | Ratio [4]: 0.23

CCCCCCCCCCCCCCCCOCC(COP(=O)([O-])OCCC[N+](C)(C)C)OC(C)=O (stereo not given)
Dose (Rattus norvegicus): 1.43 µg/kg | Max aggregation response (Oryctolagus cuniculus [7]): 65 | Ratio [4]: 0.57

CCCCCCCCCCCCCCCCOCC(COP(=O)([O-])OCC[N+](C)(C)C)OC(C)=O (stereo not given) [PLATELET ACTIVATING FACTOR]
Dose (Rattus norvegicus): 1.25 µg/kg | Max aggregation response (Oryctolagus cuniculus [12]): 71 | Ratio [4]: 0.47
